Measured values as given in ChEMBL document CHEMBL1275419, “The thymidine-dependent small-colony-variant phenotype is associated with hypermutability and antibiotic resistance in clinical Staphylococcus aureus isolates” (Antimicrob Agents Chemother, 2008).
Calls of active or inactive are those of the source. The rule behind the calls is not given here.

Key:
Format in all cases: functional, organism-based
Staphylococcus aureus [1] = assay: Antibacterial activity against thymidine-dependent small-colony variant Staphylococcus aureus derived from cystic fibrosis patient assessed as resistant isolates at 37 degC after 24 hrs by disk diffusion method
Outline: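 Disk diffusion per CLSI guidelines (fosfomycin per French CA-SFM guidelines). Thymidine-dependent SCVs cannot grow without thymidine, so they were tested on Mueller-Hinton agar with 5% defibrinated sheep blood and incubated 24 h at 37°C. Isolates scored susceptible or resistant per agent.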

Staphylococcus aureus [2] = assay: Antibacterial activity against normal-colony variant Staphylococcus aureus derived from cystic fibrosis patient assessed as resistant isolates at 37 degC after 24 hrs by disk diffusion method
Outline: (§1)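 Disk diffusion per CLSI guidelines (fosfomycin per French CA-SFM guidelines). NCV isolates tested on plain Mueller-Hinton agar and incubated 24 h at 37°C. Isolates scored susceptible or resistant per agent.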

Staphylococcus aureus [3] = assay: Antibacterial activity against normal-colony variant Staphylococcus aureus derived from non cystic fibrosis patient assessed as resistant isolates at 37 degC after 24 hrs by disk diffusion method; outline: as §1

Compound	Activity (Staphylococcus aureus [1])	Activity (Staphylococcus aureus [2])	Activity (Staphylococcus aureus [3])
CC[C@H]1OC(=O)[C@H](C)[C@@H](O[C@H]2C[C@@](C)(OC)[C@@H](O)[C@H](C)O2)[C@H](C)[C@@H](O[C@@H]2O[C@H](C)C[C@H](N(C)C)[C@H]2O)[C@](C)(O)C[C@@H](C)C(=O)[C@H](C)[C@@H](O)[C@]1(C)O	inactive	Active	Active
C[C@@H]1O[C@@H]1P(=O)(O)O	inactive	Active	Active
CO[C@H]1/C=C/O[C@@]2(C)Oc3c(C)c(O)c4c(O)c(c(/C=N/N5CCN(C)CC5)c(O)c4c3C2=O)NC(=O)/C(C)=C\C=C\[C@H](C)[C@H](O)[C@@H](C)[C@@H](O)[C@@H](C)[C@H](OC(C)=O)[C@@H]1C	inactive	Active	Active
GENTAMICIN	inactive	Active	Active
O=C(O)c1cn(C2CC2)c2cc(N3CCNCC3)c(F)cc2c1=O	inactive	Active	Active
